STAT3 activator – increases IL-6 driven STAT3 reporter signal; 190,000 compounds, 0.91% hits; AID 871; activation (% of control), % at 5.6 µM; U3A cells, IL-6 STAT3-luciferase reporter, luminescence; 100% = signal with IL-6 EC80 alone;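 active = activation above the screen-wide mean of compound activation plus 3 SD, cut at about 130% in these data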;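 note: 0% = background luminescence of wells with medium and substrate only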
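Material: STAT3-luciferase reporter U3A cells. Controls: IL-6-treated wells, 100% activation. Read-out: % activation versus median of IL-6-stimulated wells. Probe or stimulus: IL-6 stimulus at 33 ng/mL final. Timing: compound 1 h, then IL-6 6 h at 37 °C. Signal: reporter luminescence signal.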
STAT1 act – activators of IFN-gamma induced STAT1 signaling | 200,000 compounds, 2.6% hits | NIH 3T3 STAT1-luciferase reporter, luminescence; 100% = IFN-gamma alone, no compound | activation (% of control), % at 5.5 µM;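 active = activation above the screen-wide mean activation plus 3 SD, cut at about 130% in these data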;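 note: raw ratio to IFN-gamma control signal so 100% means no change and 0% no light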
NF-kB neuron act – compounds increasing NF-kB expression in human neuronal cells; NF-kB reporter expression; active compounds read high; fold change at 12.5 µM; 190,000 compounds, 1.6% hits; in the data active = fold change above about 3.3
STAT3 blocker – inhibitors of IL-6 induced STAT3 signaling | U3A cells, IL-6 STAT3-luciferase reporter, luminescence; host cell line lacks STAT1 | inhibition, % at 5.5 µM | 190,000 compounds, 0.89% hits | AID 862;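 active = inhibition above the mean inhibition across all screened compounds plus 3 SD, cut at about 44% in these data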;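 note: 0% = DMSO only wells and 100% = 100 µM nifuroxazide control wells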
STAT1 inh – STAT1 signaling inhibition; NIH 3T3 STAT1-luciferase reporter, IFN-gamma, luminescence; inhibition, % at 5.5 µM; 200,000 compounds, 0.35% hits; AID 920;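 active = inhibition above a set limit, the mean inhibition across all tested compounds plus 3 SD, cut at about 34% in these data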;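 note: 0% = IFN-gamma with DMSO and 100% = IFN-gamma with 300 µM nifuroxazide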
APP 5'UTR act – APP 5'UTR luciferase reporter activation. SH-SY5Y APP 5'UTR luciferase reporter, luminescence; zero percent = DMSO vehicle wells. activation, % at 2 µM. 190,000 compounds, 1% hits;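 active = activation above a set limit, based on mean plus 3 SD of controls, cut at about 140% in these data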
Numbers without * were called inactive; nt = not tested or not shown. Rows were chosen to be rich in hits. Some 4.9% of all compounds tested hit in one or more screens of this group.

SMILES	STAT3 activator	STAT1 act	NF-kB neuron act	STAT3 blocker	STAT1 inh	APP 5'UTR act
O=C(COC(=O)c1cc(=O)[nH]c2ccc(Br)cc12)c1ccccc1	99	101	0.97	3	-3	12
O=C(Nc1ccc(Cl)cc1)c1ccc(OCC2CCCO2)cc1 (stereo not drawn)	89	137*	2.4	16	-40	121
C/C(=N\NC(=O)c1cc(-c2ccncc2)nc2ccccc12)c1ccc(OC(F)F)cc1	107	110	0.9	-4	-11	-12
Cc1cccc2nc(=S)n(C(=O)c3ccco3)n12	134*	197*	12*	-32	-106	146*
CC(=O)Nc1ccc(-c2csc(Nc3cc(C)ccn3)n2)cc1	88	140*	1.1	24	-44	41
CC(=O)c1ccc(N2CCN(C(=S)Nc3cccc(F)c3)CC2)cc1	88	114	0.65	16	-16	8
CCCCCCc1nc2ccccc2c(=O)n1NC(=O)c1c(O)c2cccc3c2n(c1=O)CC3	110	99	nt	-8	-1	17
Nc1c([N+](=O)[O-])cnnc1-c1ccccc1	100	92	1.2	0	9	11
COc1cc2c(cc1OC)C(c1cccs1)N(C(=S)NC(C)C)CC2 (stereo not drawn)	116	123	1.4	-18	-26	40
CN(C)c1ccc(/C=C(\C#N)c2ccccn2)cc1	18	52	1.6	99*	54*	95
CCOc1ccc(-n2nc3c(Cl)nnc(C)c3c2C)cc1	87	95	0.84	19	5	-12
O=C(NC1CCCC1)C1CCN(c2cnccn2)CC1	103	96	0.93	4	3	-5
Nc1ccc(-c2cn3cccnc3n2)cc1	92	115	1.3	15	-19	26
CN(C)/N=C/c1ccc(OS(=O)(=O)c2ccccc2)cc1	104	140*	4.8*	0	-45	89
CC1(C)N=C(N)N=C(N)N1c1ccccc1	102	103	3.8*	0	-3	-6
COc1ccc2nc(SCc3cccc(C)c3)nc(C)c2c1	105	130*	3.5*	-6	-33	73
CC(C)(C)c1ccc(S(=O)(=O)CCc2ccccn2)cc1	116	129*	1.7	-15	-32	12
CCOc1ccc(-n2c(SCC(=O)Nc3cc(OC)c([N+](=O)[O-])cc3C)nc3ccccc32)cc1	94	95	0.84	8	6	16
Cc1cccc(NC(=O)c2cnc3sccn3c2=O)c1	nt	124	5.5*	nt	-28	167*
COc1ccc(CN2CCNC(=O)C2CC(=O)NCc2cnn(C)c2)cc1OC (stereo not drawn)	108	104	1	3	-5	6
Cc1ccc(OC(=O)c2cccc(S(=O)(=O)N3CCCC3)c2)c(-n2nc3ccccc3n2)c1	115	120	3.5*	-20	-22	113
Cc1cc(C)c2nc3nc(C)c(C)cc3c(N)c2c1	122	143*	0.84	-19	-46	-4
CC(=O)c1cccc(NC(=S)NC(=O)c2ccc(C)cc2Cl)c1	107	131*	1.7	-5	-36	-2
COc1ccc(CCNC(=O)COC(=O)CCC(=O)c2ccc(F)cc2)cc1OC	104	97	1.2	0	3	5
Cc1cc(Cl)n2c(nc3cc(F)c(F)cc32)c1C#N	123	131*	0.11	-17	-36	-88
SMILES	STAT3 activator	STAT1 act	NF-kB neuron act	STAT3 blocker	STAT1 inh	APP 5'UTR act
Cc1cccn2cc(-c3cc4ccccc4oc3=O)nc12	73	137*	3.9*	37	-43	84
Cc1ccc(/C=N/Nc2ncc(Cl)cc2Cl)s1	88	125	1.9	21	-27	6
CC1=Nc2cc([N+](=O)[O-])ccc2NC(C)(C)C1	105	102	1.1	-7	-2	136*
COc1ccc(/C(N)=N/OC(=O)CCCN2C(=O)c3ccccc3C2=O)cc1OC	98	100	1	9	-1	-1
N/C(=N\OC(=O)c1ccc(Cl)cc1Cl)c1ccccc1	72	108	2.5	42	-9	174*
O=C(N/N=C\c1ccc(Oc2ccccc2)cc1)c1csnn1	91	137*	7.5*	15	-40	5
Cc1c(C(=O)OC2CCC(C)CC2)[nH]c2c1C(=O)CCC2 (stereo not drawn)	75	146*	4.9*	35	-51	148*
COc1ccc(C(=O)Oc2ccc(F)cc2C(=O)/C=C/c2ccc(OC)c(OC)c2)cc1	99	101	0.91	0	-1	-11
O=C(NCCc1ccncc1)c1ccccc1F	98	101	1.1	6	-1	12
CN1CCN(CC(=O)Nc2ccc([N+](=O)[O-])cc2Br)CC1	108	103	1.1	0	-5	14
Cc1sc(NC(=O)c2ccc(Br)s2)c(C(N)=O)c1C	185*	146*	5.2*	-102	-49	108
C=CCn1c(C)cc(C2=NNC(=NCc3ccccc3)SC2)c1C	114	112	2.8	-13	-14	139*
O=C(Nc1ccccc1)c1cnc2n(c1=O)CCS2	106	122	1.6	-2	-25	39
COc1cccc(NC(=O)c2cccc(OC)c2OC)c1	102	136*	2.7	1	-40	57
NC(N)=N/N=C/c1ccc(OCc2ccc(Cl)cc2)cc1	106	112	6*	5	-14	111
O=C(/C=C/c1ccccc1)NC(=S)N1CCSCC1	97	100	1.1	11	-2	28
Cc1occc1C(=O)NNC(=S)Nc1cccc([N+](=O)[O-])c1	93	109	1.6	9	-10	43
Cc1cccc(NC(=O)/C(C#N)=C\c2cc(C)n(-c3ccc(C(=O)O)cc3)c2C)c1	82	103	1.4	28	-3	30
COc1ccc2oc(=O)c(-c3nc(C)cs3)cc2c1	94	135*	2.1	13	-39	199*
CC(C)=C1C2CCC1C1C(=O)N(c3nc(-c4ccccc4)c(C)s3)C(=O)C21 (stereo not drawn)	98	100	1.1	-1	0	1
COc1cc(/C=N/NC(=O)c2ccoc2C)cc(OC)c1O	100	135*	1.1	-3	-39	-2
Cc1ccc(-n2nc(C)c3c2OC(N)=C(C#N)C3c2ccco2)cc1 (stereo not drawn)	140*	102	1.1	-36	-2	6
Cc1[nH]c2ccccc2c1C(=O)CSC(=S)N(C)C1CCCCC1	96	106	0.99	8	-7	12
CCOCCCNS(=O)(=O)c1ccc(NC(=O)Cc2c(F)cccc2Cl)cc1	97	101	1.4	8	-3	4
C(=N\Nc1nc2ccccc2[nH]1)/c1ccccc1	84	124	1	21	-29	128
CCOC(=O)CC1C(=O)NCCN1C(=O)c1cc2c(=O)n3ccccc3nc2s1 (stereo not drawn)	120	97	1	-19	3	8
O=C(N/N=C/c1c(Cl)cccc1Cl)c1cccc(F)c1	98	113	0.97	13	-15	13

Bioassay records (PubChem)
